In ChEMBL document CHEMBL1250424, “Design, synthesis and evaluation of 2-amino-4-m-bromoanilino-6-arylmethyl-7H-pyrrolo[2,3-d]pyrimidines as tyrosine kinase inhibitors and antiangiogenic agents” (Bioorg Med Chem, 2010):
pIC50: −log10 of the molar value.

Tests used:
[1] = biological target: Vascular endothelial growth factor receptor 2 (Homo sapiens, UniProt P35968); assay: Inhibition of VEGFR2 expressed in human A431 cells; assay type: cell-based, A-431
[2] = Antiangiogenic activity in fertilized chicken egg by CAM assay; assay type: functional, Gallus gallus
[3] = biological target: Epidermal growth factor receptor (Homo sapiens, UniProt P00533); assay: Inhibition of EGFR expressed in human A431 cells; assay type: cell-based, A-431
Epidermal growth factor receptor, sequence (P00533 whole entry): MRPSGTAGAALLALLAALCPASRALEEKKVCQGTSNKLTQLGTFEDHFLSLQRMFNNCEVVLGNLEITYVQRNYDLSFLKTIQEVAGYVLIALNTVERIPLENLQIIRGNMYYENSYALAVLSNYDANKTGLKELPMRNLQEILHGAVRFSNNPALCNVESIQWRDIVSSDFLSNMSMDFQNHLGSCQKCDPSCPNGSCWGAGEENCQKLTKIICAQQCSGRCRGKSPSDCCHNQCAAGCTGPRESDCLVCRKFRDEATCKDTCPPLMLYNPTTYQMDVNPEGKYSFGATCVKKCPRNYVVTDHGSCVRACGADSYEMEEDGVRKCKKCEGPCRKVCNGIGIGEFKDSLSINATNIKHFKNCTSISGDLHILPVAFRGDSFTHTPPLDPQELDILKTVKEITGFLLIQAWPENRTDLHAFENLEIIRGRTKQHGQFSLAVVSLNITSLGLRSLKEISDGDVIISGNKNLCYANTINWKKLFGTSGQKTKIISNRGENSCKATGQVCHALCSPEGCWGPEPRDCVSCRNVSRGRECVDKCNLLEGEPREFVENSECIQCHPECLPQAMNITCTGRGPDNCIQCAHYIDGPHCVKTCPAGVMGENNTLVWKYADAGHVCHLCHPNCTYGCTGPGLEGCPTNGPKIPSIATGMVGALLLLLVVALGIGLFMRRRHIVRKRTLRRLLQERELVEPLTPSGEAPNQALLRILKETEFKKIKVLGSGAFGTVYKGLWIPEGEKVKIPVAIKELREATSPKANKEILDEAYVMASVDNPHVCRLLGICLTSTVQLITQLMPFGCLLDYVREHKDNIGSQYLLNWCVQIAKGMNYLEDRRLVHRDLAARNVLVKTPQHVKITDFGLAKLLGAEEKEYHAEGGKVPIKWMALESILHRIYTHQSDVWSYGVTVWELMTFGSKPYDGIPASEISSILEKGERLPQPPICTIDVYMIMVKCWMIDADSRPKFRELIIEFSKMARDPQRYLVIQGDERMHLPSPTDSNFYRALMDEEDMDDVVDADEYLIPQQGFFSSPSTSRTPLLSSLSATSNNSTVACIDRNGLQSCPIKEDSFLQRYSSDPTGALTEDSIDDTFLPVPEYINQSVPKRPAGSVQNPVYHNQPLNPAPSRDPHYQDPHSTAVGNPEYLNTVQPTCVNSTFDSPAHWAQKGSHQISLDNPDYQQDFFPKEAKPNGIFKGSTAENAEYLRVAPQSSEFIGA

A-431 = assay: Cytotoxicity against human A431 cells; assay type: functional, cell-based
How it was run: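 Growth inhibition of A431 cells, which over-express EGFR, measured in culture. Cisplatin was run in each evaluation as the reference standard. Each assay was performed 2-3 times, with 4-5 replicates per assay.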

[4] = biological target: Platelet-derived growth factor receptor beta (Homo sapiens, UniProt P09619); assay: Inhibition of PDGFRbeta expressed in human A431 cells; assay type: cell-based, A-431
Platelet-derived growth factor receptor beta, sequence (P09619 whole entry): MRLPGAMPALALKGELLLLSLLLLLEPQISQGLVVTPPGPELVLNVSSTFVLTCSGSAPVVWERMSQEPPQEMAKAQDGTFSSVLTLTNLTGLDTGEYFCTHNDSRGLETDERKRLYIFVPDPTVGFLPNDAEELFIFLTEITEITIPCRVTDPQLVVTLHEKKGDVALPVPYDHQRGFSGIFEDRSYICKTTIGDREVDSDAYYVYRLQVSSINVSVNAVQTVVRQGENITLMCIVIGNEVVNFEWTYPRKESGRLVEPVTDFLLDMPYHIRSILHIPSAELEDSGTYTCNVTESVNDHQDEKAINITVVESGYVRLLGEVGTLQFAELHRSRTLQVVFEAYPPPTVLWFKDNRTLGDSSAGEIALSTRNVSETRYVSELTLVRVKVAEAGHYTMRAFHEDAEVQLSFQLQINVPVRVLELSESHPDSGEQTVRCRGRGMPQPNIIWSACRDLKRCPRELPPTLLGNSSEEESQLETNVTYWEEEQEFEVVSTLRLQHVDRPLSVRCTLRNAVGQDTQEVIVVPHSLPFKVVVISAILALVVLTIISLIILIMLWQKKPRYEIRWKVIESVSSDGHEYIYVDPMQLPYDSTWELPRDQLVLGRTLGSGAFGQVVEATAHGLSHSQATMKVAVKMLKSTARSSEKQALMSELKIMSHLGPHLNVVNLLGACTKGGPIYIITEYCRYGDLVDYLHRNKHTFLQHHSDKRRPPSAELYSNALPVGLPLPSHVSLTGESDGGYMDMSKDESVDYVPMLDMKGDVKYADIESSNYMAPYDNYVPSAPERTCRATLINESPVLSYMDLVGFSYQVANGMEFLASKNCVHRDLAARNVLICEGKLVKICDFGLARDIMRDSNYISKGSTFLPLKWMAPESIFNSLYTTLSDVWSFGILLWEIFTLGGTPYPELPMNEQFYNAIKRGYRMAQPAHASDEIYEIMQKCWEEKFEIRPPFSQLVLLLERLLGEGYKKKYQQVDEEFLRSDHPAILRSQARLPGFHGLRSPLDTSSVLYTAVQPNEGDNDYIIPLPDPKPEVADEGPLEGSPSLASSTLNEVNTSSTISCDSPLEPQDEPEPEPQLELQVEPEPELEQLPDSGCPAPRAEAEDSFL

Vascular endothelial growth factor receptor 2, sequence (P35968 whole entry): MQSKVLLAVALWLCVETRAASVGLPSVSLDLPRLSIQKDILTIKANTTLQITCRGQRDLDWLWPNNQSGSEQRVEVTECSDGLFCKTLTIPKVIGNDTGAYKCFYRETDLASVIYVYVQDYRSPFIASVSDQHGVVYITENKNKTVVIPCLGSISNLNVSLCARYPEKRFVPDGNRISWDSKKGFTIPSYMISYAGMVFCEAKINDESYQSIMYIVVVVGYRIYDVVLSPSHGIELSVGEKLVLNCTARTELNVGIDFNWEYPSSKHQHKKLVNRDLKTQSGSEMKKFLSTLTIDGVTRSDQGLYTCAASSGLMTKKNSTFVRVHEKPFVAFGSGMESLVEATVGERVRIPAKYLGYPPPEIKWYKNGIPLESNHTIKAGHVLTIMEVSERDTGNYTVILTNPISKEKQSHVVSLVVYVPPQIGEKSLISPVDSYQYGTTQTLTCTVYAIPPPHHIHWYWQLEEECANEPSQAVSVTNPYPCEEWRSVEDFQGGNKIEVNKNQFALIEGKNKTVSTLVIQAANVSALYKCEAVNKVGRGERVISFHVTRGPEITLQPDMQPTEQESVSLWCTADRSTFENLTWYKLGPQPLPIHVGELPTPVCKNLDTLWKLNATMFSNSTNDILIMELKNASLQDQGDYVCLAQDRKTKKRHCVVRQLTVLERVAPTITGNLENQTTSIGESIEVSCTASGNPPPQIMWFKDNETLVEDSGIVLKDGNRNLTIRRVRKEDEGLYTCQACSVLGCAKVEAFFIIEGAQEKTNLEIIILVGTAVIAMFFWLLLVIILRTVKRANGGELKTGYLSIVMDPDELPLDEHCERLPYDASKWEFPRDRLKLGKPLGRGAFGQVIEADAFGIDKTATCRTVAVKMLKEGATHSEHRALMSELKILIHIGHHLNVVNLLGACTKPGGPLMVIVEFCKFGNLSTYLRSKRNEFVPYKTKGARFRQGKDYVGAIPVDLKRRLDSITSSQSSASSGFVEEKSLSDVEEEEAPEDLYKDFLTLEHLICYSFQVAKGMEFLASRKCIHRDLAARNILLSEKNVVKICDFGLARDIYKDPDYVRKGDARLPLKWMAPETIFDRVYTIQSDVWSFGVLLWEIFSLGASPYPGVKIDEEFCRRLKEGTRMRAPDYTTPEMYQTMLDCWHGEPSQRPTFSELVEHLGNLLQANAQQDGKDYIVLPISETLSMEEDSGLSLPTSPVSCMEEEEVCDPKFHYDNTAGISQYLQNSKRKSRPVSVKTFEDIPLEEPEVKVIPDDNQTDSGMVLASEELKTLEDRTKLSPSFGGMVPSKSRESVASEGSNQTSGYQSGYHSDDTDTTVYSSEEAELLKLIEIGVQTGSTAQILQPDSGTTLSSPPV

Row | Structure (SMILES) | pIC50 [1] | pIC50 [2] | pIC50 [3] | pIC50 [4] | pIC50 (A-431)
1 | Cc1ccccc1Cc1cc2c(Nc3cccc(Br)c3)nc(N)nc2[nH]1 | 6.60 | – | – | – | –
2 | COc1ccc(OC)c(Cc2cc3c(Nc4cccc(Br)c4)nc(N)nc3[nH]2)c1 | 6.21 | 5.88 | – | – | –
3 | CN(c1cccc(Br)c1)c1nc(N)nc2[nH]c(Cc3ccccc3)cc12 | 4.05 | 5.81 | 4.27 | < 3.30 | 4.34
4 | CN(c1cccc(Br)c1)c1nc(N)nc2c1cc(Cc1ccccc1)n2C | < 3.70 | 5.59 | 3.60 | 4.14 | 4.29
5 | Cc1ccccc1Cc1cc2c(N(C)c3cccc(Br)c3)nc(N)nc2[nH]1 | < 3.70 | 6.03 | 4.51 | 4.46 | < 3.30
6 | COc1ccc(OC)c(Cc2cc3c(N(C)c4cccc(Br)c4)nc(N)nc3[nH]2)c1 | < 3.70 | 6.08 | 3.84 | 5.89 | 3.70
7 | COc1ccc(OC)c(Cc2cc3c(N(C)c4cccc(Br)c4)nc(N)nc3n2C)c1 | < 3.70 | 5.69 | 6.30 | < 3.30 | 4.03

Further lines, with some results ahead:

Row | pIC50 [1] | pIC50 [2] | pIC50 [3] | pIC50 [4] | Structure (SMILES) | pIC50 (A-431)
8 | < 3.70 | 5.21 | < 3.70 | 5.55 | Cn1c(Cc2ccccc2)cc2c(Nc3cccc(Br)c3)nc(N)nc21 | 4.55
9 | 3.93 | 5.52 | 4.89 | < 3.30 | Cc1ccccc1Cc1cc2c(Nc3cccc(Br)c3)nc(N)nc2n1C | 3.69
10 | < 3.70 | 5.80 | 5.92 | < 3.30 | Cc1ccccc1Cc1cc2c(N(C)c3cccc(Br)c3)nc(N)nc2n1C | 3.65
11 | < 3.70 | 5.48 | < 3.70 | 3.46 | COc1ccc(OC)c(Cc2cc3c(Nc4cccc(Br)c4)nc(N)nc3n2C)c1 | 4.45
